Experiment [1] concerns Canis familiaris. Description: Saluretic activity in the dog measured as concentration of Na+ in urinary excretion (2 animals/dose) at (dose 0.025 mg/Kg, perorally). In kind it is functional, Canis lupus familiaris, Urine. The essentials: (§1)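 Male beagles trained to rest on a table and to accept stomach tube and catheter. Food withdrawn 24 h before, tap water ad libitum. Bladder emptied by catheter, then 20 mL/kg tap water by stomach tube. Catheterized hourly up to 8 h with 4 mL/kg water orally each time; first 2 h urine served as control. Oral dosing after second catheterization. Pooled 1–6 h urine; Na⁺/K⁺ by flame photometry, Cl⁻ argentometrically.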

In experiment [2] the test system is Canis familiaris. The experiment in a line: Saluretic activity in the dog measured as concentration of Na+ in urinary excretion (2 animals/dose) at (dose 0.4 mg/Kg, perorally). In kind it is functional, Canis lupus familiaris, Urine. The essentials:
as §1

For experiment [3], the system named is Canis familiaris. Description: Saluretic activity in the dog measured as concentration of Cl - in urinary excretion (2 animals/dose) at (dose 0.025 mg/Kg, perorally). The experiment is classed as functional, Canis lupus familiaris, Urine. The essentials: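 Male beagles trained to the procedures, food withdrawn 24 h before, tap water ad libitum. Bladder emptied by catheter, then 20 mL/kg tap water by stomach tube, plus 4 mL/kg orally at each hourly catheterization up to 8 h. The first 2 h of urine served as control. Compound given orally after the second catheterization. Urine from 1–6 h post-dose pooled; Na⁺ and K⁺ by flame photometry, Cl⁻ argentometrically, in mequiv/kg.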

The subject of experiment [4] is Canis familiaris. The experiment in a line: sodium excretion collected at 1-24 hr time after oral administration in dog (four animals per dose) dosed at 0.39 mg/kg. The experiment is classed as functional, Canis lupus familiaris. An outline of the steps: (§2)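 Trained male beagles, four per dose, fasted 24 h with tap water ad libitum. After bladder emptying, given 20 mL/kg tap water by stomach tube, then 4 mL/kg at each hourly catheterization; 2 h control collection, then oral dosing. Urine volume and Na⁺ (flame photometry) reported for 1–6, 7–24 and 1–24 h post-dose periods.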

The subject of experiment [5] is Canis familiaris. Description: sodium excretion collected at 1-24 hr time after oral administration in dog (four animals per dose) dosed at 3.12 mg/kg. The experiment is classed as functional, Canis lupus familiaris. An outline of the steps:
as §2

The test system of experiment [6] is Canis familiaris. The experiment in a line: sodium excretion collected at 1-6 hr time after oral administration in dog (four animals per dose) dosed at 0.39 mg/kg. The experiment is classed as functional, Canis lupus familiaris. The essentials: as §2
The subject of experiment [7] is Canis familiaris. Description: sodium excretion collected at 1-6 hr time after oral administration in dog (four animals per dose) dosed at 3.12 mg/kg. The experiment is classed as functional, Canis lupus familiaris. An outline of the steps:
as §2

The test system of experiment [8] is Canis familiaris. Description: sodium excretion collected at 7-24 hr time after oral administration in dog (four animals per dose) dosed at 0.39 mg/kg. In kind it is functional, Canis lupus familiaris. The essentials: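 Trained male beagles, food withdrawn 24 h beforehand with tap water ad libitum. Bladder emptied by catheter, then 20 mL/kg tap water by stomach tube. Catheterized hourly (up to 8 h) with 4 mL/kg water orally each time. First 2 h of urine served as control. Compound given orally after second catheterization. Na⁺ measured flame-photometrically, in mequiv/kg.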

Experiment [9] relates to Canis familiaris. The experiment in a line: urinary excretion collected at 1-6 hr time after oral administration in dog (four animals per dose) dosed at 3.12 mg/kg. The experiment is classed as functional, Canis lupus familiaris, Urine.
For experiment [10], the system named is Canis familiaris. The experiment in a line: urinary excretion collected at 7-24 hr time after oral administration in dog (four animals per dose) dosed at 0.05 mg/kg. The experiment is classed as functional, Canis lupus familiaris, Urine.
Experiment [11] has as its system Canis familiaris. Description: urinary excretion collected at 7-24 hr time after oral administration in dog (four animals per dose) dosed at 0.39 mg/kg. The experiment is classed as functional, Canis lupus familiaris, Urine.
In experiment [12] the test system is Canis familiaris. The experiment in a line: urinary excretion collected at 1-24 hr time after oral administration in dog (four animals per dose) dosed at 0.05 mg/kg. In kind it is functional, Canis lupus familiaris, Urine. The essentials:
(§3)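 Trained male beagles, four per dose, fasted 24 h with tap water ad libitum. The bladder was emptied by catheter, then 20 mL/kg tap water was given by stomach tube. Dogs were catheterized hourly with 4 mL/kg water orally each time, and the first 2 h served as control. Compound was given orally after the second catheterization. Urine volume and flame-photometric Na⁺ were measured over 1-6, 7-24 and 1-24 h.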

Experiment [13] deals with Canis familiaris. The experiment in a line: urinary excretion collected at 1-24 hr time after oral administration in dog (four animals per dose) dosed at 3.12 mg/kg. In kind it is functional, Canis lupus familiaris, Urine. The essentials: as §3
Experiment [14] is described as follows: It is the ratio, measured as saluretic activity in the dog as concentration of Cl- in urinary excretion (dose 0.4 mg/Kg, po) to that of (Na+)+(K+). The experiment is classed as functional, Urine. The essentials:
(§4)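 Trained male beagles, fasted 24 h with tap water ad libitum. Bladder emptied by catheter, then 20 mL/kg tap water by stomach tube, with 4 mL/kg water at each hourly catheterization up to 8 h. The first 2 h of urine served as control. Oral dosing came after the second catheterization, and 1–6 h urine was pooled. Na⁺ and K⁺ were measured by flame photometry, Cl⁻ argentometrically, in mequiv/kg.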

Experiment [15] can be described thus: It is the ratio, measured as saluretic activity in the dog as concentration of Cl- in urinary excretion (dose 1.56 mg/Kg, po) to that of (Na+)+(K+). The experiment is classed as functional, Urine. The essentials:
as §4

Experiment [16] relates to Canis familiaris. Description: Saluretic activity in the dog measured as concentration of Na+ in urinary excretion (2 animals/dose) at (dose 12.5 mg/Kg, perorally). In kind it is functional, Canis lupus familiaris, Urine. The essentials: as §1
The subject of experiment [17] is Canis familiaris. The experiment in a line: Saluretic activity in the dog measured as concentration of K+ in urinary excretion (2 animals/dose) at (dose 12.5 mg/Kg, perorally). The experiment is classed as functional, Canis lupus familiaris, Urine. The essentials:
as §1

Experiment [18] relates to Canis familiaris. Description: Urinary excretion collected at 1-24 hr time after oral administration in dog (four animals per dose) at dose 1.56 mg/kg. The experiment is classed as functional, Canis lupus familiaris, Urine. An outline of the steps:
as §2

In experiment [19] the test system is Canis familiaris. Description: Urinary excretion collected at 1-6 hr time after oral administration in dog (four animals per dose) at dose 1.56 mg/kg. The experiment is classed as functional, Canis lupus familiaris, Urine. An outline of the steps: as §2
The subject of experiment [20] is Canis familiaris. The experiment in a line: sodium excretion collected at 1-24 h time after oral administration in dog (four animals per dose) at dose 6.25 mg/kg. The experiment is classed as functional, Canis lupus familiaris. The essentials:
as §2

Experiment [21] has as its system Canis familiaris. The experiment in a line: sodium excretion collected at 1-6 hr time after oral administration in dog (four animals per dose) at dose 1.56 mg/kg. In kind it is functional, Canis lupus familiaris. The essentials:
as §2

The test system of experiment [22] is Canis familiaris. The experiment in a line: sodium excretion collected at 7-24 hr time after oral administration in dog (four animals per dose) at dose 1.56 mg/kg. In kind it is functional, Canis lupus familiaris. An outline of the steps: as §2
Experiment [23] concerns Canis familiaris. The experiment in a line: sodium excretion collected at 7-24 hr time after oral administration in dog (four animals per dose) at dose 6.25 mg/kg. The experiment is classed as functional, Canis lupus familiaris. An outline of the steps: as §2
Experiment [24] deals with Canis familiaris. The experiment in a line: Urinary excretion collected at 7-24 hr time after oral administration in dog (four animals per dose) at dose 0.39 mg/kg. The experiment is classed as functional, Canis lupus familiaris, Urine. An outline of the steps:
as §2

Experiment [25] has as its system Canis familiaris. Description: Urinary excretion collected at 7-24 hr time after oral administration in dog (four animals per dose) at dose 1.56 mg/kg. The experiment is classed as functional, Canis lupus familiaris, Urine. An outline of the steps:
as §2

The subject of experiment [26] is Canis familiaris. Description: Urinary excretion collected at 7-24 hr time after oral administration in dog (four animals per dose) at dose 6.25 mg/kg. The experiment is classed as functional, Canis lupus familiaris, Urine. The essentials: as §2
The nature of experiment [27]: It is the ratio, measured as saluretic activity in the dog as concentration of Cl- in urinary excretion (dose 0.4 mg/Kg, perorally) to that of (Na++K+). The experiment is classed as functional, Urine. An outline of the steps: as §4
The nature of experiment [28]: It is the ratio, measured as saluretic activity in the dog as concentration of Na+ in urinary excretion (dose 1.56 mg/Kg, perorally) to that of K. The experiment is classed as functional, Urine. The essentials: as §4
The nature of experiment [29]: It is the ratio, measured as saluretic activity in the dog as concentration of Na+ in urinary excretion (dose 12.5 mg/kg, p.o.) to that of K. In kind it is functional, Urine. To be noted: route oral. An outline of the steps:
as §4

Experiment [30] can be described thus: It is the ratio, measured as saluretic activity in the dog as concentration of Cl- in urinary excretion (dose 1.56 mg/Kg, perorally) to that of (Na+)+K+). In kind it is functional, Urine. The essentials: as §4
Experiment [31] is filed under the species Rattus norvegicus. The experiment in a line: Effect on (GFR) glomerular filtration rate in rats in comparison to furosemide activity.

Experimental findings from ChEMBL document CHEMBL1122273, “5-sulfamoylorthanilic acids, a sulfonamide series with salidiuretic activity” (J Med Chem, 1983) are described below.

The structures appear in SMILES notation.

On to `CN(c1ccccc1)c1cc(NCc2ccco2)c(S(=O)(=O)[O-])cc1S(N)(=O)=O.[Na+]`, for which the Saluretic activity in [1] worked out at 0.45 m equiv 6hr-1 kg-1; in experiment [2] it was 5.26 m equiv 6hr-1 kg-1. For the same compound, the Saldiuretic activity in [3] came to 0.75 mequiv kg-1 6hr-1. Further, the Na+ excretion in experiment [4] was 5.81 mequiv kg-1; in [5], 6.48 mequiv kg-1; in experiment [6], 5.26 mequiv kg-1; in experiment [7], 4.39 mequiv kg-1; in experiment [8] it was 0.55 mequiv kg-1. The Urinary excretion in experiment [9] turned out to be 61.2 mL/kg; in experiment [10], 10.1 mL/kg; in experiment [11], 20.4 mL/kg; in experiment [12], 50.6 mL/kg; in [13], 102 mL/kg. The Ratio in experiment [14] and in experiment [15] was 1 throughout.
With `NS(=O)(=O)c1cc(S(=O)(=O)[O-])c(NCc2ccco2)cc1Oc1ccccc1.[Na+]`, in experiment [16], the Saluretic activity worked out at 6.49 m equiv 6hr-1 kg-1. Moreover, the Saldiuretic activity in experiment [17] was 1.17 m equiv 6hr-1 kg-1. The Urinary excretion came to 78.9 mL/kg in experiment [18]; 61.1 mL/kg in experiment [19]; 9.3 mL/kg in [24]; 12.3 mL/kg in experiment [25]; 38.3 mL/kg in experiment [26]. For the same compound, the Na+ excretion in experiment [20] was found to be 8.55 mequiv kg-1; in experiment [21] it was 4.97 mequiv kg-1; in experiment [22] it was 0.48 mequiv kg-1; in experiment [23], 1.98 mequiv kg-1. Also, the Ratio in experiment [27] is 1.1; in experiment [28], 4.9; in [29], 5.5; in [30] it was 0.95. The compound also had a GFR in [31] of 6.89 mL/min/kg.
